# hIAP act = human IAP activation; 330,000 compounds, 0.16% hits; purified human IAP, CDP-Star luminescence, 30 min; stronger effect = higher value; 1 = vehicle-only enzyme, 0 = enzyme-free background; P09923; AID 2524; activation factor at 10 µM;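 active = activation factor of the enzyme at least 2-fold when tested at 20 µM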
# Target sequence (P09923 whole entry, looked up): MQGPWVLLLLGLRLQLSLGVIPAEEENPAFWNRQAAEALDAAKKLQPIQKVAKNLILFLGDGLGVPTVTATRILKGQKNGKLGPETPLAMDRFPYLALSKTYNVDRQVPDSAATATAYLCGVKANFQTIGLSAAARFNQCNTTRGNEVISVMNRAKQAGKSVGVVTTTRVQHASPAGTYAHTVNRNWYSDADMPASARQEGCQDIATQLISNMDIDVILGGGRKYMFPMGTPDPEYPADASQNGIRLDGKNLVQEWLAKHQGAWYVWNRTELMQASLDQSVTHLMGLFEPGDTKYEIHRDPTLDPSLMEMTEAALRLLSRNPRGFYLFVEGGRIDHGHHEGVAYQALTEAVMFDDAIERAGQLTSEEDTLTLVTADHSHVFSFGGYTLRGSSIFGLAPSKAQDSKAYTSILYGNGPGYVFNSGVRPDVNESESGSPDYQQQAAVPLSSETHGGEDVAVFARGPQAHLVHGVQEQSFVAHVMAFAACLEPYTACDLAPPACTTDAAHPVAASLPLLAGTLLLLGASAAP
# mIAP act = increases mouse intestinal alkaline phosphatase activity. muIAP, CDP-Star luminescence, 30 min; stronger effect = higher value; 1 = vehicle-only enzyme signal, 0 = enzyme-free wells. activation factor at 10 µM. 330,000 compounds, 0.24% hits;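 active = activation factor of at least 2 at 20 µM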
#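 Assay system: mouse IAP enzyme; Reagent: CDP-Star chemiluminescent phosphatase substrate; Compound: DMSO-dissolved test compounds; Incubation: 30 min, room temperature; Technique: luminescence from enzymatic CDP-Star hydrolysis; Controls: DMSO-only wells and no-enzyme negative control.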
# bIAP activator = intestinal alkaline phosphatase (bovine) activation; purified bovine IAP, CDP-star luminescence, 30 min; stronger effect = higher value; fold of DMSO-control signal, blank-subtracted; 200,000 compounds, 0.17% hits; activation factor at 20 µM;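 active = activation factor of 2 or more at 20 µM, a signal rise over negative controls twice the positive control's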
# hIAP inh = human IAP inhibition. P09923. purified IAP, CDP-Star luminescence, 30 min. inhibition, % at 10 µM. 330,000 compounds, 0.12% hits. AID 2544;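 active = inhibition reaching a set limit with compound at 10 µM in the primary screen, cut at about 35% in these data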;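 also: plate controls were DMSO wells with enzyme for no effect and no-enzyme buffer wells for full effect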
# mIAP block = blocks mouse intestinal alkaline phosphatase. purified mouse IAP, CDP-Star luminescence, 30 min. inhibition, % at 10 µM. 330,000 compounds, 0.2% hits;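 active = inhibition of at least 40% at 10 µM in the primary screen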;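 also: plate controls were DMSO with enzyme for no effect and no enzyme wells for full effect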
# bIAP inh = blocks bovine intestinal alkaline phosphatase activity; 190,000 tested, under 10 active; inhibition, % at 20 µM; purified bovine IAP, CDP-star luminescence, 30 min; AID 1019;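 active = over 50% inhibition of intestinal alkaline phosphatase at 20 µM in the single-dose screen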
#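 System: Purified bovine intestinal alkaline phosphatase (IAP) enzyme | Input: IAP diluted 1/65,000,000 in the well | Also added: CDP-star chemiluminescent phosphatase substrate, 30 µM final | Dosing: 20 µM single dose | Times: Enzyme reaction for 30 min at room temperature | Detection: Luminescence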
# hIAP act conf = human IAP activation confirmation | shares compounds with hIAP act | purified IAP, CDP-Star luminescence, 30 min; stronger effect = lower value | activation (%Activity, negative = activation), % at 8.3 µM | 880 compounds, 10% hits | AID 434926;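 active = at least twofold enzyme activation in any of six single-dose repeats, which the averaged readout prints as negative percent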
# Starred values were filed as active, the others as inactive; · = no result given. Only some compounds are listed: those with a hit (about 0.79% of all), similar ones and a draw of the others.
SMILES,hIAP act,mIAP act,bIAP activator,hIAP inh,mIAP block,bIAP inh,hIAP act conf
COC(=O)c1ccccc1NC(=O)Nc1ccc2c(c1)OCO2,0.95,1,0.9,5,-1,13,·
COc1ccccc1C1=NN(C2=NN=C(N)Cc3ncnn32)C(O)(C(F)(F)F)C1 (stereo not given),2.8*,0.84,1.4,-177,16,-43,45
O=C(NNC(=O)c1ncc(Cl)c(Cl)c1Cl)c1ccc(F)cc1,2.2*,0.89,·,-116,11,·,-2
COC(=O)C1=C(C(=O)OC)[C@@H]2N(C)c3ccc(OC)cc3[C@@]23C[C@@H](C(=O)OC)N(C(=O)COCc2ccccc2)C3=N1,0.93,1,·,7,-4,·,·
Cc1ccc(C(=O)NNC(=O)c2n[nH]c(=O)c3ccccc23)cc1C,2.2*,0.84,·,-118,16,·,-41
COc1cccc(-c2cccc(NC(=O)C3CCN(Cc4ccc(CO)o4)CC3)c2)c1,0.92,0.97,·,8,3,·,·
CCCn1c(SCC(=O)NC2CCC(C)CC2)n[nH]c1=O (stereo not given),1.1,1,·,-10,-1,·,·
Cc1cc(CN2CCCCC2C(=O)Nc2ccc(Oc3cccnc3)cc2)oc1C (stereo not given),1.1,1.1,·,-8,-6,·,·
O=C(Nc1cccc(-c2cccc(F)c2)c1)C1CCN(Cc2ccco2)CC1,2.3*,1.1,·,-129,-12,·,-9
CC(=O)Oc1ccc(-c2cccc(C(=O)OCC(=O)N(C)c3ccccc3)c2)cc1,1.1,0.95,1,-7,5,-1,·
CCN(CC)S(=O)(=O)c1ccc(N2CCN(C)CC2)c(NC(=O)CSCC(=O)Nc2cccc(C)c2)c1,1.1,1,·,-8,0,·,·
C=CCn1c(=O)/c(=C\c2ccccn2)s/c1=C(/C#N)C(=O)NCC1CCCO1 (stereo not given),0.92,0.93,1.1,8,7,-6,·
O=C(CN1CCN(C(=O)C2COc3ccccc3O2)CC1)Nc1ccccc1 (stereo not given),0.6,0.91,·,40*,9,·,-9
O=C(COC(=O)/C=C/c1ccc([N+](=O)[O-])cc1)NCc1cccs1,0.96,1,·,4,-1,·,·
O=Nc1[nH]c(=O)c(/C=C(\O)c2ccccc2)nc1NO,2.1*,0.85,·,-113,15,·,-85*
CC(NC(=S)NC1CCC(C(C)(C)C)CC1)c1ccccc1 (stereo not given),2*,4.5*,·,-101,-348,·,-111*
Cc1c(/C=N/NC(=O)c2cc(Br)ccc2O)c(=O)n(C)c(=O)n1C,2.1*,0.98,·,-114,2,·,-35
NC1=NCC(O)=C1c1nc2ccccc2[nH]1,2*,0.94,1.7,-101,6,-66,-55
c1ccc2c3c(cc(N4CCOCC4)c2c1)OC1(N2CCOCC2)CCCCC1O3 (stereo not given),0.15,0.9,1.1,85*,10,-8,-5
Cc1cc(C(=O)Nc2c(C)nn(Cc3ccc(F)cc3)c2C)on1,1.1,0.99,1,-8,1,-4,·
O=C1/C(=C/c2ccc(F)cc2)SC(=S)N1N1CCOCC1,0.88,0.96,·,12,4,·,·
CN(C)c1ccc(/C=C2/C=C(c3ccc4c(c3)CCCC4)OC2=O)cc1,0.57,0.67,·,43*,33,·,4
CCn1c(C)nc2cc(C(=O)NNC(=S)Nc3ccc(C)cc3)ccc21,2*,1.2,·,-101,-15,·,-48
CC1(C)Oc2ccc3ccc(=O)oc3c2/C(=C/N)C1=O,1.2,0.93,1,-23,7,3,·
Cc1ccc(CN(C)C(=O)COC(=O)CSc2ccc(C(N)=O)cc2[N+](=O)[O-])cc1,1,0.96,·,-4,4,·,·
SMILES,hIAP act,mIAP act,bIAP activator,hIAP inh,mIAP block,bIAP inh,hIAP act conf
O=C(CCN1CCN(Cc2ccccc2)CC1)Nc1ccccc1Cl,1,0.99,0.9,0,1,6,·
CC(C)(C)OC(=O)N1CCN(C(=O)c2[nH]cnc2C(=O)Nc2nccs2)CC1,2.2*,0.99,·,-122,1,·,-28
CC(=O)Nc1csc2ccccc12,0.99,0.98,1,1,2,-4,·
CC1CN(Cc2ccccc2)c2nc3c(c(=O)n(CC(N)=O)c(=O)n3C)n2C1 (stereo not given),0.61,0.95,·,39*,5,·,-37
C=CCn1c(SCC(=O)NC2CC2)nnc1-c1cccc(OC)c1,0.59,1.1,·,41*,-8,·,-18
CC(=O)Nc1ccc(S(=O)(=O)N(C)CCOCc2ccccc2)cc1,0.62,0.99,1,38*,0,-3,-45
C/C(N)=C(/C#N)C(=O)COC(=O)CNS(=O)(=O)c1ccc(F)c(F)c1F,1.4,0.95,1.4,-40,5,-37,·
Cc1ccc(S(=O)(=O)NCC(=O)NNC(=O)c2ccccc2Cl)cc1C,2.2*,0.72,·,-121,28,·,-9
CCC1CCc2sc(C(=O)NCC(c3ccc(OC)cc3)N3CCOCC3)cc2C1 (stereo not given),0.94,1.2,·,6,-17,·,·
Cn1cc(/C=C(\NC(=O)c2ccccc2Cl)C(=O)NCCN2CCOCC2)c2ccccc21,0.62,0.93,·,38*,7,·,14
COc1ccccc1CCc1nnc(CCC(=O)NC(C)Cn2nc(C)cc2C)o1 (stereo not given),1.2,1,1,-19,-1,0,·
O=C(CCCc1ccccc1)Nc1ccnn1C1CCN(Cc2ccccc2)CC1,1.9,1.6,·,-95,-56,·,·
O=C1C(=O)N(C2CCCC2)C(=O)N1Cc1c(F)cccc1Cl,1.1,1.1,1,-5,-10,1,·
CCCCc1ccc(NC(=O)CSc2nc3ncccc3[nH]2)cc1,2.1*,0.82,·,-115,18,·,25
CCC(C)c1ccc(C(C)NC(=S)NC2CCCCC2)cc1 (stereo not given),3.6*,4.7*,·,-256,-370,·,-72
O=C(O)C1OC(Oc2c(-c3ccc(O)c(O)c3)oc3cc(O)cc(O)c3c2=O)C(O)C(O)C1O (stereo not given),0.29,0.6,1,71*,40,4,32
c1ccc(-n2ncc3c2ncn2nc(-c4ccco4)nc32)cc1,0.48,0.7,1,52*,30,5,0
COc1ccc(CCNC(=O)CSc2nnc(CNC(=O)c3c(F)cccc3Cl)o2)cc1OC,0.87,1,·,13,-2,·,·
Cc1nc2ccc(NC(=O)c3ccc(C)c(S(=O)(=O)N4CCOCC4)c3)cc2s1,1.1,0.95,·,-14,5,·,·
N#C/C(=C\c1ccc(N2CCCC2)c([N+](=O)[O-])c1)c1nc2ccccc2[nH]1,0.65,0.88,0.8,35*,12,21,-1
Cc1ccc(NC(=O)CNc2ccc(N3CCOCC3)cc2)cc1S(=O)(=O)N(C)C,0.93,1,1,7,0,-4,·
O=[N+]([O-])c1ccccc1S(=O)(=O)N1CCN(c2ccc(F)cc2)CC1,1.1,1.1,·,-11,-5,·,·
COc1cccc(/C=N/NC(=O)CNC(=O)/C=C\c2ccccc2)c1O,2.4*,0.84,·,-142,16,·,-5
